# Columns and labels:
# Assay type in all cases: functional, cell-based
# [1] = test system: SK-MEL-28; assay: Antiproliferative activity against human SK-MEL-28 cells after 72 hrs by MTS/PMS assay; settings: SK-MEL-28, 72 h
# In short: (§1)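 Cells kept in Advanced DMEM/F12 (1:1) with non-essential amino acids, 2 mM L-glutamine, penicillin, streptomycin and 10% FBS at 37 °C, 5% CO2. Seeded at 2000/well, attached overnight. Compound added in DMSO across a concentration range (1% DMSO final) for 72 h. Viable cells read by MTS/PMS and normalized to 1% DMSO controls (100%). IC50 taken from separate triplicate experiments.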
# [2] = Antiproliferative activity against human MDA1986 cells after 72 hrs by MTS/PMS assay; settings: MDA1986, 72 h; in short: as §1
# [3] = test system: B16-F10; assay: Antiproliferative activity against mouse B16F10 cells after 72 hrs by MTS/PMS assay; settings: B16-F10, 72 h; in short: as §1
# [4] = Antiproliferative activity against human JMAR cells after 72 hrs by MTS/PMS assay; in short: as §1
# [5] = test system: MCF7; assay: Antiproliferative activity against human MCF7 cells expressing estrogen receptor after 72 hrs by MTS/PMS assay; settings: MCF7, 72 h; in short: as §1
# [6] = test system: SK-BR-3; assay: Antiproliferative activity against human SKBR3 cells expressing HER2 after 72 hrs by MTS/PMS assay; settings: SK-BR-3, 72 h; in short: as §1
# [7] = Antiproliferative activity against human androgen-dependent LNCaP-LN3 cells after 72 hrs by MTS/PMS assay; settings: LNCaP-LN3, 72 h; in short: as §1
# [8] = Antiproliferative activity against human androgen-independent PC3MM2 cells after 72 hrs by MTS/PMS assay; settings: PC3MM2, 72 h; in short: as §1
SMILES,IC50 [1] [µM],IC50 [3] [µM],IC50 [5] [µM],IC50 [6] [µM],IC50 [2] [µM],IC50 [4] [µM],IC50 [7] [µM],IC50 [8] [µM]
COc1cccc(-c2cc(C(=O)Nc3cc4cc(OC)c(OC5CCCN(C(C)=O)C5)c(C)c4oc3=O)ccc2OC)c1 (stereo not given),29.4,23.9,,,36.4,32.8,,
CNCCOc1ccc2cc(NC(=O)c3ccc(OC)c(-c4cccc(OC)c4)c3)c(=O)oc2c1C,25.6,37.4,9.8,5.36,21.9,35.1,> 100,14
COc1cccc(-c2cc(C(=O)Nc3cc4ccc(OC5CC(C)C[C@@H](O)[C@H]5O)c(C)c4oc3=O)ccc2OC)c1 (stereo not given in full),11.4,2.5,> 100,> 100,6.74,2.73,1.14,4.09
COc1cccc(-c2cc(C(=O)Nc3cc4cc(OC)c(OC5C=CCN(C(C)=O)C5)c(C)c4oc3=O)ccc2OC)c1 (stereo not given),27.6,21.4,,,25.1,35.1,,
COc1cccc(-c2cc(C(=O)Nc3cc4ccc(OC5CC(C)(C)C[C@@H](O)[C@H]5O)c(C)c4oc3=O)ccc2OC)c1 (stereo not given in full),3.47,15.9,> 100,> 100,18.8,8.5,1.24,2.49
COc1cccc(-c2cc(C(=O)Nc3cc4ccc(O[C@H]5OCCC[C@H]5O)c(C)c4oc3=O)ccc2OC)c1,19.6,10.4,> 100,> 100,18.8,3.6,7.34,
COc1cccc(-c2cc(C(=O)Nc3cc4ccc(OC5C=CCCC5)c(C)c4oc3=O)ccc2OC)c1 (stereo not given),18.6,> 50,,,22.4,7.5,,
COc1cccc(-c2cc(C(=O)Nc3cc4ccc(OP(=O)(OC)OC)c(OC)c4oc3=O)ccc2OC)c1,,,> 100,18.1,,,6.58,11.5
COc1cccc(-c2cc(C(=O)Nc3cc4cc(OC)c(OP(=O)(OC)OC)c(C)c4oc3=O)ccc2OC)c1,,,24.2,26.5,,,1.36,31.3
COc1cccc(-c2cc(C(=O)Nc3cc4ccc(OP(=O)(OC)OC)c(C)c4oc3=O)ccc2OC)c1,,,> 100,> 100,,,3.65,> 100
CNCCOc1c(OC)cc2cc(NC(=O)c3ccc(OC)c(-c4cccc(OC)c4)c3)c(=O)oc2c1C,,,6.23,3.15,,,> 100,11.8
COc1cccc(-c2cc(C(=O)Nc3cc4cc(OC)c(O[C@@H]5OC[C@@H](O)[C@H]5O)c(C)c4oc3=O)ccc2OC)c1,,,3.37,9.45,,,4.72,9.56
COc1cccc(-c2cc(C(=O)Nc3cc4cc(OC)c(OC(=O)N(C)C)c(C)c4oc3=O)ccc2OC)c1,,,34.4,6.17,,,12.8,4.04
COc1cccc(-c2cc(C(=O)Nc3cc4ccc(O[C@@H]5OCC[C@H]5O)c(C)c4oc3=O)ccc2OC)c1,18.4,42.7,> 100,> 100,21.4,14.9,,
COc1cccc(-c2cc(C(=O)Nc3cc4ccc(O[C@@H]5OCCC[C@@H](O)[C@H]5O)c(C)c4oc3=O)ccc2OC)c1,18.5,> 50,> 100,2.38,22.9,7.4,> 100,
COc1cccc(-c2cc(C(=O)Nc3cc4ccc(OC5C=CCC(C)(C)C5)c(C)c4oc3=O)ccc2OC)c1 (stereo not given),23.8,> 50,,,24.4,6.7,,
COc1cccc(-c2cc(C(=O)Nc3cc4ccc(OCC(O)CO)c(OC)c4oc3=O)ccc2OC)c1 (stereo not given),,,> 50,> 50,,,0.96,1.66
COc1cccc(-c2cc(C(=O)Nc3cc4ccc(OC5C=CCN(C(C)=O)C5)c(C)c4oc3=O)ccc2OC)c1 (stereo not given),,,> 50,> 50,,,0.9,3.73
COc1cccc(-c2cc(C(=O)Nc3cc4ccc(OS(C)(=O)=O)c(C)c4oc3=O)ccc2OC)c1,,,8.85,7.33,,,20,> 100
COc1cccc(-c2cc(C(=O)Nc3cc4cc(OC)c(OC(N)=O)c(C)c4oc3=O)ccc2OC)c1,,,6.29,6.83,,,3.55,2.62
COc1cccc(-c2cc(C(=O)Nc3cc4ccc(O[C@@H]5OC[C@@H](O)[C@H]5O)c(C)c4oc3=O)ccc2OC)c1,5.74,4.55,37.2,12.5,1.94,12.6,3.65,
COc1cccc(-c2cc(C(=O)Nc3cc4cc(OC)c(O[C@H]5OCC[C@@H](O)[C@H]5O)c(C)c4oc3=O)ccc2OC)c1,,,64.5,12.5,,,14.9,25.4
CNCCOc1ccc2cc(NC(=O)c3ccc(OC)c(-c4cccc(OC)c4)c3)c(=O)oc2c1OC,,,4.32,3.6,,,15.2,9.12
COc1cccc(-c2cc(C(=O)Nc3cc4ccc(O)c(C)c4oc3=O)ccc2OC)c1,,,6.93,8.88,,,3.21,5.36
COc1cccc(-c2cc(C(=O)Nc3cc4ccc(O)c(OC)c4oc3=O)ccc2OC)c1,,,5.32,> 100,,,6.18,> 100
COc1cccc(-c2cc(C(=O)Nc3cc4ccc(OC5C=CCC(C)C5)c(C)c4oc3=O)ccc2OC)c1 (stereo not given),20.6,> 50,,,21.8,24.9,,
COc1cccc(-c2cc(C(=O)Nc3cc4ccc(O[C@H]5C[C@H](O)CCO5)c(C)c4oc3=O)ccc2OC)c1,,,> 100,> 100,,,3.11,> 100

# Continued by falling IC50 [5], values first:
IC50 [1] [µM],IC50 [3] [µM],IC50 [5] [µM],IC50 [6] [µM],SMILES,IC50 [2] [µM],IC50 [4] [µM],IC50 [7] [µM],IC50 [8] [µM]
14.7,0.64,3.29,2.61,COc1cccc(-c2cc(C(=O)Nc3cc4ccc(OC5CCCNC5)c(OC)c4oc3=O)ccc2OC)c1 (stereo not given),12.8,12.7,12.7,10.4
14.9,37.5,2.56,6.23,COc1cccc(-c2cc(C(=O)Nc3cc4ccc(O[C@@H]5OCC[C@@H](O)[C@H]5O)c(C)c4oc3=O)ccc2OC)c1,13.4,2.79,3.59,
,,1.86,2.58,COc1c(OC2CCN(C)CC2)ccc2cc(NC(=O)c3cc4ccccc4[nH]3)c(=O)oc12,,,12.6,7.93
,,1.85,3.92,COc1cccc(-c2cc(C(=O)Nc3cc4ccc(OC5CN(C)C[C@@H](O)[C@H]5O)c(C)c4oc3=O)ccc2OC)c1 (stereo not given in full),,,0.59,2.99
5.41,2.86,1.68,1.21,COc1cccc(-c2cc(C(=O)Nc3cc4cc(OC)c(OC5C=CCNC5)c(C)c4oc3=O)ccc2OC)c1 (stereo not given),5.9,11.6,5.4,3.57
,,1.53,0.91,COc1cccc(-c2cc(C(=O)Nc3cc4ccc(OCCCN(C)C)c(OC)c4oc3=O)ccc2OC)c1,,,8.03,4.08
,,1.51,1.34,COc1cccc(-c2cc(C(=O)Nc3cc4ccc(OC5CCN(C)CC5)c(C)c4oc3=O)ccc2OC)c1,,,4.12,3.13
,,1.5,5.72,COc1cccc(-c2cc(C(=O)Nc3cc4cc(OC)c(OC(C)=O)c(C)c4oc3=O)ccc2OC)c1,,,1.05,1.69
,,1.41,1.5,COc1c(OCCCN(C)C)ccc2cc(NC(=O)c3cc4ccccc4[nH]3)c(=O)oc12,,,4.71,8.95
6.14,0.41,1.39,0.97,COc1cccc(-c2cc(C(=O)Nc3cc4ccc(OC5CCN(C)CC5)c(OC)c4oc3=O)ccc2OC)c1,13.1,13.1,4.75,3.71
,,1.29,1.42,COc1cccc(-c2cc(C(=O)Nc3cc4cc(OC)c(OCCN(C)C)c(C)c4oc3=O)ccc2OC)c1,,,6.28,4.87
,,0.7,0.49,COc1cccc(-c2cc(C(=O)Nc3cc4cc(OC)c(OCCCN(C)C)c(C)c4oc3=O)ccc2OC)c1,,,4.71,5.4
1.35,2.03,0.56,0.57,COc1cc2cc(NC(=O)c3cc4ccccc4[nH]3)c(=O)oc2c(C)c1OCCCN(C)C,1.81,2.65,,2.58
,,0.5,0.6,COc1cccc(-c2cc(C(=O)Nc3cc4ccc(OCCCN(C)C)c(C)c4oc3=O)ccc2OC)c1,,,37.5,12.8

# Reference: ChEMBL document CHEMBL1795208 (J Med Chem, 2011)
